# This is one part of a sample in which hits are shown more often than they occur.
# E-sel inducer – E-selectin induction in HUVECs, primary screen, imaging, HUVEC, immunofluorescence imaging, single point; P16581; normalized: neutral wells 0, TNF-alpha wells 100; activation, % at 7.58 µM; actives 0.37% (n = 260,000); AID 686992, 2013;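 active = mean E-selectin-positive cell signal at least 10% of the positive control, reached in at least 60% of replicates, without over 20% cell loss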
# Target sequence (P16581 whole entry, looked up): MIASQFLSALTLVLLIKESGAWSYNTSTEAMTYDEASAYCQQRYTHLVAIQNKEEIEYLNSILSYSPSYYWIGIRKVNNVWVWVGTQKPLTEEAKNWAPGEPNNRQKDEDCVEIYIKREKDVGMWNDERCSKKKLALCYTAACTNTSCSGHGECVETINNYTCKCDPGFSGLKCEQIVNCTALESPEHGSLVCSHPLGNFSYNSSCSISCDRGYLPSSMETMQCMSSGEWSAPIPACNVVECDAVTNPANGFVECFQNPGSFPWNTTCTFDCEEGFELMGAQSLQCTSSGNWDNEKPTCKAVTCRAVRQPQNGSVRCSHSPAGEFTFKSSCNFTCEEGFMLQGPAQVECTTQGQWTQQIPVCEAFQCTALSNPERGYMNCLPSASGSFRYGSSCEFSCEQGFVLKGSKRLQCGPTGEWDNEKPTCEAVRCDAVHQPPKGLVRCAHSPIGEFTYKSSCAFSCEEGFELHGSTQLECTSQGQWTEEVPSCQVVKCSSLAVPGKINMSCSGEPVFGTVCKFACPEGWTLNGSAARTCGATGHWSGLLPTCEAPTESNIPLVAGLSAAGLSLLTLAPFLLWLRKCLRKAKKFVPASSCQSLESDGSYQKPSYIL
#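 System: HUVEC, human umbilical vein endothelial cells; quantity: 3,000 cells/well; buffer or medium: EGM-2 medium, gelatin-coated wells; dosing: single-point compound dose; detection: immunofluorescence imaging; evaluation: % PE-positive cells; benchmarks: TNF-alpha, DMSO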
# Numbers without * were called inactive.
SMILES,E-sel inducer
C[C@H](CO)N1C[C@H](C)[C@@H](CN(C)Cc2ccccc2)Oc2ccc(NC(=O)CCN3CCOCC3)cc2CC1=O,-0.1
CC(C)NC(=O)Nc1ccc2c(c1)CC(=O)N([C@@H](C)CO)C[C@@H](C)[C@@H](CN(C)Cc1ccc(Cl)c(Cl)c1)O2,-8.1
Cc1ccsc1CN(C)Cc1nc(C2CC2)no1,513.1*
C[C@H]1CN([C@@H](C)CO)C(=O)c2cccc(NC(=O)c3ccncc3)c2O[C@@H]1CN(C)Cc1ccc(C(=O)Nc2ccccc2N)cc1,57.5*
COc1ccc2c3c(n(C)c2c1)[C@H](CO)N(C(=O)c1cccnc1)CC31CCN(C(=O)c2cccnc2)CC1,0.0
C[C@H](CO)N1C[C@H](C)[C@@H](CN(C)Cc2ccc3c(c2)OCO3)Oc2ccc(NC(=O)C3CC3)cc2CC1=O,-5.4
C[C@H](CO)N1C[C@H](C)[C@H](CN(C)Cc2ccccc2)OCCCC[C@H](C)Oc2ccc(NC(=O)NC3CCCCC3)cc2C1=O,0.3
C/C=C/c1cnc2c(c1)C(=O)N([C@@H](C)CO)C[C@@H](C)[C@@H](CN(C)C(=O)Cc1ccccc1)O2,-0.2
C[C@H](CO)N1C[C@H](C)[C@@H](CN(C)Cc2ccc3c(c2)OCCN3C)OCc2cn(nn2)CCCC1=O,-0.1
CC(=O)Nc1ccc(S(=O)(=O)N2CCN(CC(=O)N3CCOCC3)CC2)cc1,0.4
C[C@@H]1CN([C@@H](C)CO)S(=O)(=O)c2ccc(-c3ccccc3)cc2O[C@H]1CN(C)C(=O)c1ccc2c(c1)OCO2,0.3
CC(C)NC(=O)N(C)C[C@H]1Oc2ccc(NC(=O)CCC(F)(F)F)cc2CC(=O)N([C@H](C)CO)C[C@H]1C,19.5
COCC(=O)N(C)C[C@H]1Oc2cc(-c3ccc(F)cc3)ccc2S(=O)(=O)N([C@@H](C)CO)C[C@@H]1C,-0.2
COCCCNC(=O)c1ccc2c(=O)n(Cc3ccc(Cl)cc3)c(=S)[nH]c2c1,48.6*
Cc1ccc(-c2c(C(=O)O)c(C(=O)O)c3n2CCC3)cc1,0.2
CC(=O)N1Cc2ccccc2C(C)CC12CCCC2 (configuration not stated),0.4
C[C@H](CO)N1C[C@H](C)[C@@H](CN(C)C(=O)C2CCOCC2)Oc2ncc(C3=CCCC3)cc2C1=O,-0.2
CNC(=O)C[C@H]1CC[C@@H]2[C@@H](COc3ccc(NC(=O)Nc4ccc(F)cc4)cc3C(=O)N2C)O1,0.0
O=C(CCC(=O)N1CCCCC1)Nc1ccc(Cl)c(Cl)c1,1.8
Cc1noc(C)c1NC(=O)N(C)C[C@H]1Oc2ccc(NC(=O)c3ccncc3)cc2C(=O)N([C@@H](C)CO)C[C@H]1C,-2.1
Cc1noc(C)c1S(=O)(=O)N(C)C[C@H]1Oc2ccc(NC(=O)CCC(F)(F)F)cc2CC(=O)N([C@H](C)CO)C[C@@H]1C,-0.4
Cc1cccc(C(=O)Oc2ccc(/C=N/NC(=O)c3ccncc3)cc2)c1,0.6
C[C@H](CO)N1C[C@H](C)[C@H](CN(C)C(=O)c2ccc3c(c2)OCO3)Oc2cc(-c3ccccc3)ccc2S1(=O)=O,108.5*
CCC(=O)N(C)C[C@H]1Oc2ncc(Br)cc2C(=O)N([C@H](C)CO)C[C@@H]1C,-0.2
Cc1c(C(=O)NCc2ccco2)oc2c(F)cccc12,0.1
SMILES,E-sel inducer
C[C@@H]1CN([C@H](C)CO)C(=O)c2cc(C#CCN(C)C)cnc2O[C@H]1CN(C)S(=O)(=O)c1cn(C)cn1,0.1
C[C@H](CO)N1C[C@H](C)[C@H](CN(C)Cc2cccc(C(F)(F)F)c2)Oc2ncccc2C1=O,-0.3
COc1ccc(N=NC2C(=O)N(c3ccccc3)N=C2C)cc1 (configuration not stated),0.5
CC(C)NC(=O)N(C)C[C@@H]1Oc2ccc(NC(=O)CCC(F)(F)F)cc2CC(=O)N([C@@H](C)CO)C[C@@H]1C,24.6
O=C(Cc1ccccn1)N1CC(=O)N2[C@H](CO)[C@H](c3ccc(C#CC4CCCC4)cc3)[C@@H]2C1,0.3
COc1ccc2c3c([nH]c2c1)[C@H](CO)N(S(C)(=O)=O)CC31CN(C(=O)Nc2ccccc2)C1,0.6
CC(C)NC(=O)N(C)C[C@H]1Oc2ccc(NC(=O)CCC(F)(F)F)cc2CC(=O)N([C@@H](C)CO)C[C@H]1C,54.6*
O=C(NC[C@@H]1[C@@H](c2ccccc2)[C@@H](CO)N1C(=O)Cc1ccncc1)C1CCC1,0.6
COCC(=O)N(C)C[C@H]1Oc2cc(-c3ccc(C)cc3)ccc2S(=O)(=O)N([C@H](C)CO)C[C@H]1C,-0.3
O=C(N=Nc1c(O)[nH]c2ccccc12)Nc1ccccc1,-0.1
C[C@H]1CN([C@@H](C)CO)C(=O)Cc2cc(NC(=O)C3CCCCC3)ccc2O[C@H]1CN(C)C(=O)Nc1ccccc1,-0.5
COCCCN(C(=S)NC(=O)c1ccc(Br)cc1)c1c(N)n(Cc2ccccc2)c(=O)[nH]c1=O,0.3
C[C@@H]1CN([C@H](C)CO)C(=O)c2cc(NC(=O)C3CCCCC3)ccc2O[C@@H]1CN(C)C(=O)Nc1ccc2c(c1)OCO2,-5.3
C[C@H](CO)N1C[C@H](C)[C@@H](CN(C)Cc2ccc(C(=O)Nc3ccccc3N)cc2)Oc2c(NC(=O)c3ccncc3)cccc2C1=O,8.6
CC1=NN(c2ccccc2)C(=O)C1N=Nc1ccccc1 (configuration not stated),59.5*
CC1=[N+](C)c2c(ccc3cccnc23)C1(C)C,196.2*
O=C([C@@H]1[C@@H](CO)[C@@H]2Cn3c(ccc(-c4cccnc4)c3=O)[C@@H]2N1CCC(F)(F)F)N1CCOCC1,0.0
C[C@@H]1CN([C@@H](C)CO)C(=O)c2cc(C3=CCCC3)cnc2O[C@H]1CN(C)C(=O)Nc1ccccc1,-0.1
C[C@@H]1CN([C@@H](C)CO)C(=O)Cc2cc(NC(=O)Cc3ccccc3)ccc2O[C@H]1CN(C)C(=O)Nc1cccc2ccccc12,337.6*
CN(Cc1ccc2nonc2c1)Cc1nc(CC2CC2)no1,-0.4
COc1ccc(CN(C)C[C@@H]2Oc3ccc(NS(=O)(=O)c4c(C)noc4C)cc3CC(=O)N([C@H](C)CO)C[C@H]2C)cc1,-0.2
C[C@H](CO)N1C[C@H](C)[C@@H](CN(C)C(=O)C2CCCCC2)Oc2cc(-c3ccc(F)cc3)ccc2S1(=O)=O,-0.2
C[C@@H]1CCCCO[C@@H](CN(C)C(=O)c2ccccc2)[C@@H](C)CN([C@H](C)CO)C(=O)c2cc(NC(=O)CCC(F)(F)F)ccc2O1,0.7
CN1C(=O)c2cc(NC(=O)c3cccs3)ccc2OC[C@H]2O[C@@H](CC(=O)N3CCOCC3)CC[C@H]21,0.0
COc1cc2nc(N3CCN(C(=O)C4COc5ccccc5O4)CC3)nc(N)c2cc1OC (configuration not stated),60.6*
COc1ccc(S(=O)(=O)Nc2ccc3c(c2)C(=O)N([C@@H](C)CO)C[C@@H](C)[C@@H](CN(C)C(=O)Nc2c(C)noc2C)OCCCC[C@@H](C)O3)cc1,0.3
Cc1cccc2c1NC1(CCCC1)CC2C (configuration not stated),187.9*
COc1ccc2c3c([nH]c2c1)[C@H](CO)NCC31CCN(C(=O)C2CCCC2)CC1,-0.4
CCC(=O)Nc1ccc2c(c1)OC[C@H](C)N(Cc1cccnc1)C[C@H](C)[C@H](OC)CN(C)C2=O,-0.2

# Screens deposited in PubChem by Broad Institute.
